Results as given in ChEMBL document CHEMBL3804777, “Identification and Preclinical Pharmacology of BMS-986104: A Differentiated S1P1 Receptor Modulator in Clinical Trials” (ACS Med Chem Lett, 2016).
Calls of active or inactive are those of the source. The calls are words filed in the database; no cut-off is given here.

Tests used:
[1] = Drug metabolism in BALB/c mouse whole blood assessed as whole blood phosphate area ratio at 10 uM after 4 hrs by LC/MS/MS analysis; assay type: ADME, tissue-based
How it was run: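 Mouse whole blood incubated with the amino-alcohol prodrug; phosphorylated product measured by LC/MS/MS after 4 h to give the relative extent of phosphate ester formation.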

Mus musculus [2] = assay: Reduction of blood lymphocyte level in BALB/c mouse administered through oral gavage after 24 hrs by hematology analysis; assay type: functional, organism-based; conditions: for ED50: po
Heart [3] = assay: Toxicity in guinea pig heart assessed as third degree AV block at 100 nM after 10 mins by ECG analysis; assay type: tissue-based, Cavia porcellus; conditions: 0.1 µM
How it was run: (§1)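 Isolated guinea pig hearts perfused with the phosphate at the stated concentrations; ventricular rate and atrioventricular conduction (third-degree AV block) monitored.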

Heart [4] = assay: Toxicity in guinea pig heart assessed as reduction in ventricular rate at 1000 nM after 10 mins by ECG analysis; assay type: tissue-based, Cavia porcellus, Cardiac ventricle; conditions: 1 µM; how it was run: as §1
[5] = molecular target: T1, Sphingosine 1-phosphate receptor 1 (Homo sapiens, UniProt P21453); assay: Agonist activity at human S1P1 receptor expressed in CHO cells co-expressing GFP assessed as cellular internalization after 45 mins by Hoechst assay; assay type: cell-based
T1 sequence (P21453 whole entry): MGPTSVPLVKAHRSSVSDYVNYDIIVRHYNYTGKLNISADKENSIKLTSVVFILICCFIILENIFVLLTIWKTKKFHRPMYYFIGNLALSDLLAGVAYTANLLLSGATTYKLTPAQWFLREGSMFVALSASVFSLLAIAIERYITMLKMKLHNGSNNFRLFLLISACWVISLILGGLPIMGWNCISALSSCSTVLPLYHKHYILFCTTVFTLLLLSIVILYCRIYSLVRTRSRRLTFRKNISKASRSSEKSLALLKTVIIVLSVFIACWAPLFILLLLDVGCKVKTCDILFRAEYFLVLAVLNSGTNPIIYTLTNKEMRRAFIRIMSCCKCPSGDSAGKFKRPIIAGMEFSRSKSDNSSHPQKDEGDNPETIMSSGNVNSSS

[6] = molecular target: T2, Sphingosine 1-phosphate receptor 3 (Homo sapiens, UniProt Q99500); assay: Agonist activity at human S1P3 receptor by GTPgammaS binding assay; assay type: functional
T2 sequence (Q99500 whole entry): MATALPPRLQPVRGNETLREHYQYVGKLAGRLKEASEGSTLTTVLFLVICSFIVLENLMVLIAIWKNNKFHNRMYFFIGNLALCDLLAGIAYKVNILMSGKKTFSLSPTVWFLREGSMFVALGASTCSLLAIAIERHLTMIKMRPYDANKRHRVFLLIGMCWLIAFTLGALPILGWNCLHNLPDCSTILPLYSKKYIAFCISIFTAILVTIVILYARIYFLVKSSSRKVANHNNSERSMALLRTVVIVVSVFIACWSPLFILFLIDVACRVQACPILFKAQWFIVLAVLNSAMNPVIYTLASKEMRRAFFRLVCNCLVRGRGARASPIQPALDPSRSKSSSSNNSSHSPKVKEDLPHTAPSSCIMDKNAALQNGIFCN

Heart [7] = assay: Toxicity in guinea pig heart assessed as reduction in ventricular rate at 100 nM after 10 mins by ECG analysis; assay type: tissue-based, Cavia porcellus, Cardiac ventricle; conditions: 0.1 µM; how it was run: as §1
[8] = molecular target: T2, Sphingosine 1-phosphate receptor 3; assay: Antagonist activity at human S1P3 receptor by GTPgammaS binding assay; assay type: functional
[9] = Toxicity in human-inducible pluripotent stem cell-derived Cardiomyocyte assessed as reduction in cardiomyocyte beating at 1 nM after 2 hrs; set-up: scale not given: the % may be the effect or the level left; conditions: cardiac muscle cell, 0.001 µM
How it was run: (§2)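 Cultured human iPSC-derived cardiomyocytes expressing S1P1 and S1P3, exposed to a range of concentrations of the phosphate; beating rate measured and the no-effect concentration determined.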

Heart [10] = assay: Toxicity in guinea pig heart assessed as third degree AV block at 1000 nM after 10 mins by ECG analysis; assay type: tissue-based, Cavia porcellus; conditions: 1 µM; how it was run: as §1
[11] = molecular target: T1, Sphingosine 1-phosphate receptor 1; assay: Agonist activity at human S1P1 receptor expressed in CHO cells assessed as cAMP accumulation after 30 mins by HTRF analysis; assay type: functional, cell-based
[12] = molecular target: Sphingosine 1-phosphate receptor 5 (Homo sapiens, UniProt Q9H228); assay: Agonist activity at human S1P5 receptor by GTPgammaS binding assay; assay type: functional
Sequence of Sphingosine 1-phosphate receptor 5 (Q9H228 whole entry): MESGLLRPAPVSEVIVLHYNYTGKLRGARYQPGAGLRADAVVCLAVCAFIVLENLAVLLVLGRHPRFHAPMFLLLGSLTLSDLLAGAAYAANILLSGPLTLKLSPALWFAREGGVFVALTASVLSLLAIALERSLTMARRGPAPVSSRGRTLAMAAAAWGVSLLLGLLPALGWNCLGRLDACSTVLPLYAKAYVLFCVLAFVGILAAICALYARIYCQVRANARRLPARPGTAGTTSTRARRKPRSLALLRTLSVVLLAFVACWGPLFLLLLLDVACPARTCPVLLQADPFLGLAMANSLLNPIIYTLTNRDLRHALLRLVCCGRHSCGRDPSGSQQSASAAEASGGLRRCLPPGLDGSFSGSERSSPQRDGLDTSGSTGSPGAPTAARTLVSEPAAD

[13] = molecular target: T1, Sphingosine 1-phosphate receptor 1; assay: Agonist activity at human S1P1 receptor expressed in CHO cells assessed as ERK phosphorylation after 7 mins by alphaLISA; assay type: cell-based
[14] = molecular target: T3, Sphingosine 1-phosphate receptor 4 (Homo sapiens, UniProt O95977); assay: Agonist activity at human S1P4 receptor by GTPgammaS binding assay; assay type: functional
T3 sequence (O95977 whole entry): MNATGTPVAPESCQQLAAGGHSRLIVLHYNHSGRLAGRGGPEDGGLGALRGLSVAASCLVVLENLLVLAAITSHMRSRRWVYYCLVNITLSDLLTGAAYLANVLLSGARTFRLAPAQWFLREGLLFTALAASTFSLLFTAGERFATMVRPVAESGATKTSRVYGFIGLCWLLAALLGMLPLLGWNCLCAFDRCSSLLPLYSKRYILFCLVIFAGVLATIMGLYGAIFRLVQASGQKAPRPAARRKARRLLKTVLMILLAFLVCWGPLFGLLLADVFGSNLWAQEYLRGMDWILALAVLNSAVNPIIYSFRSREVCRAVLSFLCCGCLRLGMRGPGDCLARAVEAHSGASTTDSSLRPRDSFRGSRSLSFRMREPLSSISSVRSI

[15] = Toxicity in human-inducible pluripotent stem cell-derived Cardiomyocyte assessed as reduction in cardiomyocyte beating after 2 hrs; conditions: cardiac muscle cell; how it was run: as §2
[16] = Toxicity in human-inducible pluripotent stem cell-derived Cardiomyocyte assessed as reduction in cardiomyocyte beating at 0.1 nM after 2 hrs; conditions: cardiac muscle cell, 0.0001 µM; how it was run: as §2
Heart [17] = assay: Toxicity in guinea pig heart assessed as reduction in ventricular rate at 1 nM after 10 mins by ECG analysis; assay type: tissue-based, Cavia porcellus, Cardiac ventricle; conditions: 0.001 µM; how it was run: as §1
Heart [18] = assay: Toxicity in guinea pig heart assessed as third degree AV block at 1 nM after 10 mins by ECG analysis; assay type: tissue-based, Cavia porcellus; conditions: 0.001 µM; how it was run: as §1
Mus musculus [19] = assay: Reduction in Fcgr4 gene expression in SCID mouse with CD45RBhiCD4+ T-cell transfer-induced colitis model of inflammatory bowel disease at 5 mg/kg, po dosed every other day for 5 weeks by RT-PCR method; assay type: functional; conditions: 840 h
How it was run: (§3)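 CD45RBhiCD4+ T-cell transfer colitis in mice; oral alternate-day dosing for 5 weeks, compared with vehicle. Read-outs: body weight, colon length, histological colon inflammation and tissue damage, and colon gene expression by RT-PCR (IFN-γ, IL-2, CD4, B220, CD11b, Fcgr4, Ifit1, OASL2).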

Mus musculus [20] = assay: Reduction in lymphocyte level in BALB/c mouse assessed as blood lymphocyte level at 0.5 mg/kg, po after 24 hrs by hematology analysis (reference value: 5.13 to 8.02 10^3/mm3); assay type: functional
Mus musculus [21] = assay: Reduction in body weight loss in SCID mouse with CD45RBhiCD4+ T-cell transfer-induced colitis model of inflammatory bowel disease at 1 mg/kg, po dosed daily for 5 weeks; assay type: functional, organism-based
How it was run: (§4)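 CD45RBhiCD4+ T-cell transfer colitis in mice; oral dosing at 1 mg/kg/day for 5 weeks, compared with vehicle. Read-outs: body weight, colon length, and colon gene expression by RT-PCR (IFN-γ, IL-2, CD4, B220, CD11b, Fcgr4, Ifit1, OASL2).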

Mus musculus [22] = assay: Reduction in lymphocyte level in BALB/c mouse assessed as blood lymphocyte level at 30 mg/kg, po after 24 hrs by hematology analysis (reference value: 5.13 to 8.02 10^3/mm3); assay type: functional
Mus musculus [23] = assay: Reduction in B220 gene expression in SCID mouse with CD45RBhiCD4+ T-cell transfer-induced colitis model of inflammatory bowel disease at 5 mg/kg, po dosed every other day for 5 weeks by RT-PCR method; assay type: functional; conditions: 840 h; how it was run: as §3
Mus musculus [24] = assay: Reduction in CD11b gene expression in SCID mouse with CD45RBhiCD4+ T-cell transfer-induced colitis model of inflammatory bowel disease at 5 mg/kg, po dosed every other day for 5 weeks by RT-PCR method; assay type: functional; conditions: 840 h; how it was run: as §3
Mus musculus [25] = assay: Pulmonary toxicity in BALB/c mouse assessed as BAL protein levels at 30 mg/kg, po after 24 by hematology analysis (reference value: 8.2 to 8.3 mg/dL); assay type: organism-based; conditions: in vivo
Mus musculus [26] = assay: Induction of colon length shortening in SCID mouse with CD45RBhiCD4+ T-cell transfer-induced colitis model of inflammatory bowel disease at 1 mg/kg, po dosed daily for 5 weeeks; assay type: functional, organism-based; how it was run: as §4
Mus musculus [27] = assay: Reduction in lymphocyte level in BALB/c mouse assessed as blood lymphocyte level at 10 mg/kg, po after 24 hrs by hematology analysis (reference value: 5.13 to 8.02 10^3/mm3); assay type: functional
Mus musculus [28] = assay: Reduction in Ifit1 gene expression in SCID mouse with CD45RBhiCD4+ T-cell transfer-induced colitis model of inflammatory bowel disease at 5 mg/kg, po dosed every other day for 5 weeks by RT-PCR method; assay type: functional; conditions: 840 h; how it was run: as §3
Mus musculus [29] = assay: Reduction in OASL2 gene expression in SCID mouse with CD45RBhiCD4+ T-cell transfer-induced colitis model of inflammatory bowel disease at 5 mg/kg, po dosed every other day for 5 weeks by RT-PCR method; assay type: functional; conditions: 840 h; how it was run: as §3
Mus musculus [30] = assay: Reduction in IFNgamma gene expression in SCID mouse with CD45RBhiCD4+ T-cell transfer-induced colitis model of inflammatory bowel disease at 5 mg/kg, po dosed every other day for 5 weeks by RT-PCR method; assay type: functional; conditions: 840 h; how it was run: as §3
Mus musculus [31] = assay: Pulmonary toxicity in BALB/c mouse assessed as BAL protein levels at 0.5 mg/kg, po after 24 by hematology analysis (reference value: 8.2 to 8.3 mg/dL); assay type: organism-based; conditions: in vivo
Mus musculus [32] = assay: Reduction in IL2 gene expression in SCID mouse with CD45RBhiCD4+ T-cell transfer-induced colitis model of inflammatory bowel disease at 5 mg/kg, po dosed every other day for 5 weeks by RT-PCR method; assay type: functional; conditions: 840 h; how it was run: as §3
Mus musculus [33] = assay: Reduction in CD4 gene expression in SCID mouse with CD45RBhiCD4+ T-cell transfer-induced colitis model of inflammatory bowel disease at 5 mg/kg, po dosed every other day for 5 weeks by RT-PCR method; assay type: functional; conditions: 840 h; how it was run: as §3
Mus musculus [34] = assay: Pulmonary toxicity in BALB/c mouse assessed as BAL protein levels at 10 mg/kg, po after 24 by hematology analysis (reference value: 8.2 to 8.3 mg/dL); assay type: organism-based; conditions: in vivo
Blood [35] = assay: Drug metabolism in BALB/c mouse blood assessed as formation of phosphate ester metabolite at 10 mg/kg administered through oral gavage after 4 hrs by LC/MS/MS analysis; assay type: ADME, organism-based; conditions: in vivo
How it was run: (§5)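 Mouse PK study: alcohol prodrug given orally at 10 mg/kg, and formation of the phosphate metabolite in blood measured.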

Blood [36] = assay: Drug metabolism in BALB/c mouse blood assessed as formation of phosphate ester metabolite at 10 mg/kg administered through oral gavage after 24 hrs by LC/MS/MS analysis; assay type: ADME, organism-based; conditions: in vivo; how it was run: as §5
Blood [37] = assay: Drug metabolism in BALB/c mouse blood assessed as formation of phosphate metabolite at 1 mg/kg administered through oral gavage after 24 hrs by LC/MS/MS analysis; assay type: ADME, organism-based; conditions: in vivo
How it was run: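 Single oral 1 mg/kg dose in mice; phosphate level in blood determined at 24 h postdose.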

Mus musculus [38] = assay: Reduction of blood lymphocyte level in BALB/c mouse at 1 mg/kg administered through oral gavage after 24 hrs by hematology analysis; assay type: functional; set-up: scale not given: the % may be the effect or the level left
How it was run: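 Mice given a single oral 1 mg/kg dose; circulating lymphocytes counted 24 h later as the pharmacodynamic marker.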

## CCCCCCC1CCc2cc(C3CCC(N)(CO)C3)ccc2C1 (stereo in doubt; 3e)
[1]
  Ratio: 0.03

## CCCCCC[C@@H]1CCc2cc([C@H]3CC[C@](N)(COP(=O)(O)O)C3)ccc2C1
Mus musculus [2]
  EC50: 7.9 nM
  ED50: 0.12 mg/kg
Heart [3]
  Activity: Non-toxic
Heart [4]
  Activity: Toxic
[5]
  EC50: 0.114 nM
[6]
  EC50: > 1000 nM
Heart [7]
  Activity: Non-toxic
[8]
  IC50: > 1000 nM
[9]
  Activity: Non-toxic
Heart [10]
  Activity: Toxic
[11]
  EC50: 0.006 nM
[12]
  EC50: 10.7 nM
[13]
  EC50: 8.16 nM
[14]
  EC50: 10.5 nM

## CCCCCCC1CCc2cc(C3CCC(N)(CO)C3)ccc2C1 (stereo in doubt; 3g)
[1]
  Ratio: 0.02

## CCCCCCCCc1ccc(CCC(N)(CO)COP(=O)(O)O)cc1 (stereo not given)
Mus musculus [2]
  EC50: 5.6 nM
  ED50: 0.017 mg/kg
[15]
  Activity: Dose-dependent effect
[16]
  Activity: Non-toxic
Heart [17]
  Activity: 32 bpm
[9]
  Activity: 35%
Heart [18]
  Activity: Toxic
[14]
  EC50: 0.09 nM

## CCCCCCCCc1ccc(CCC(N)(CO)CO)cc1 [FINGOLIMOD]
Mus musculus [19]
  inhibition in vivo at 5 mg/kg: 25%
Mus musculus [20]
  Activity: 1.28 ×10³ /mm3
Mus musculus [21]
  inhibition: Active
Mus musculus [22]
  Activity: 0.29 ×10³ /mm3
Mus musculus [23]
  inhibition in vivo at 5 mg/kg: 55%
Mus musculus [24]
  inhibition in vivo at 5 mg/kg: 45%
Mus musculus [25]
  Activity: 71 mg/dL
Mus musculus [26]
  Activity: Active
Mus musculus [27]
  Activity: 0.92 ×10³ /mm3
Mus musculus [28]
  inhibition in vivo at 5 mg/kg: 16%
Mus musculus [29]
  inhibition in vivo at 5 mg/kg: 7%
Mus musculus [30]
  inhibition in vivo at 5 mg/kg: 30%
Mus musculus [31]
  Activity: 7.5 mg/dL
Mus musculus [32]
  inhibition in vivo at 5 mg/kg: 68%
Mus musculus [33]
  inhibition in vivo at 5 mg/kg: 60%
Mus musculus [34]
  Activity: 34.2 mg/dL

## CCCCCCC1CCc2cc(C3CCC(N)(CO)C3)ccc2C1 (stereo in doubt; 3b)
Blood [35]
  Drug metabolism: 67 nM
Blood [36]
  Drug metabolism: 475 nM
Blood [37]
  Drug metabolism: 47 nM
[1]
  Ratio: 1.6
Mus musculus [38]
  Activity: 90%
